Reference: ChEMBL document CHEMBL1275427, “Antimicrobial susceptibilities of geographically diverse clinical human isolates of Leptospira” (2008)
In brackets after ≈: the same amount, converted by molar mass.

Key:
Assay type in all cases: functional
[1] = Antimicrobial activity against Leptospira interrogans serovar Canicola isolate 11 by broth microdilution method
Summary of the method: (§1)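 Strains grown 7 days in EMJH medium at 30°C; inoculum counted by Petroff-Hausser chamber under dark-field microscopy and added at 2 × 10^6 organisms/ml. Twofold serial dilutions in EMJH, final 32.0 to 0.016 μg/ml (units/ml for penicillin), 96-well round-bottom plates, 30°C. alamarBlue added day 3; colour read day 5. MIC is lowest concentration without blue-to-pink change. Triplicate runs, median reported; L. interrogans Icterohaemorrhagiae quality control.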

[2] = Antimicrobial activity against Leptospira interrogans serovar Pomona isolate 12 by broth microdilution method; summary of the method: as §1
[3] = Antimicrobial activity against Leptospira interrogans serovar Grippotyphosa isolate 2 by broth microdilution method
Summary of the method: (§2)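 Serial twofold dilutions in EMJH medium, final 32.0 to 0.016 μg/ml (units/ml for penicillin). Inoculum from 7-day EMJH cultures grown at 30°C, counted by Petroff-Hausser chamber under dark-field microscopy, added at 2 × 10^6 organisms/ml. Plates incubated at 30°C; alamarBlue added on day 3 and colour read on day 5. MIC is the lowest concentration without blue-to-pink change; median of triplicate runs.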

[4] = Antimicrobial activity against Leptospira interrogans isolate 7 by broth microdilution method; summary of the method: as §2
[5] = Antimicrobial activity against Leptospira interrogans serovar Icterohaemorrhagiae isolate 3 by broth microdilution method; summary of the method: as §1
Leptospira weilii [6] = assay: Antimicrobial activity against Leptospira weilii isolate 6 by broth microdilution method; summary of the method: as §1
[7] = test system: Leptospira kirschneri serovar Grippotyphosa; assay: Antimicrobial activity against Leptospira kirschneri serovar Grippotyphosa isolate 13 by broth microdilution method; summary of the method: as §2
[8] = Antimicrobial activity against Leptospira interrogans serovar Icterohaemorrhagiae isolate 9 by broth microdilution method; summary of the method: as §1
Leptospira weilii [9] = assay: Antimicrobial activity against Leptospira weilii isolate 8 by broth microdilution method; summary of the method: as §1
[10] = Antimicrobial activity against Leptospira interrogans serovar Icterohaemorrhagiae isolate 10 by broth microdilution method; summary of the method: as §1
[11] = Antimicrobial activity against Leptospira interrogans serovar Pomona isolate 4 by broth microdilution method; summary of the method: as §1
[12] = Antimicrobial activity against Leptospira interrogans serovar Pyrogenes isolate 5 by broth microdilution method; summary of the method: as §1
[13] = Antimicrobial activity against Leptospira interrogans serovar Bataviae isolate 1 by broth microdilution method; summary of the method: as §1
[14] = Leptospira interrogans, isolate 11, read-out: MIC
[15] = Leptospira interrogans, isolate 12, read-out: MIC
[16] = Leptospira interrogans, isolate 7, read-out: MIC
[17] = Leptospira interrogans, isolate 3, read-out: MIC
[18] = Leptospira weilii, isolate 6, read-out: MIC
[19] = Leptospira kirschneri, isolate 13, read-out: MIC
[20] = Leptospira interrogans, isolate 9, read-out: MIC
[21] = Leptospira weilii, isolate 8, read-out: MIC
[22] = Leptospira interrogans, isolate 10, read-out: MIC
[23] = Leptospira interrogans, isolate 4, read-out: MIC
[24] = Leptospira interrogans, isolate 5, read-out: MIC
[25] = Leptospira interrogans, isolate 1, read-out: MIC

| Compound | MIC [1, 14] | MIC [2, 15] | MIC [3] | MIC [4, 16] | MIC [5, 17] | MIC (Leptospira weilii [6]; [18]) | MIC [7, 19] | MIC [8, 20] | MIC (Leptospira weilii [9]; [21]) | MIC [10, 22] | MIC [11, 23] | MIC [12, 24] | MIC [13, 25] | also measured |
| --- | --- | --- | --- | --- | --- | --- | --- | --- | --- | --- | --- | --- | --- | --- |
| CC1(C)S[C@@H]2[C@H](NC(=O)[C@H](N)c3ccccc3)C(=O)N2[C@H]1C(=O)O [AMPICILLIN] | < 0.016 µg/mL | < 0.016 µg/mL | < 0.016 µg/mL | < 0.016 µg/mL | < 0.016 µg/mL | < 0.016 µg/mL | < 0.016 µg/mL | < 0.016 µg/mL | < 0.016 µg/mL | < 0.016 µg/mL | < 0.016 µg/mL | < 0.016 µg/mL | < 0.016 µg/mL |  |
| CC[C@H]1OC(=O)[C@H](C)[C@@H](O[C@H]2C[C@@](C)(OC)[C@@H](O)[C@H](C)O2)[C@H](C)[C@@H](O[C@@H]2O[C@H](C)C[C@H](N(C)C)[C@H]2O)[C@](C)(O)C[C@@H](C)CN(C)[C@H](C)[C@@H](O)[C@]1(C)O [AZITHROMYCIN] | < 0.016 µg/mL | < 0.016 µg/mL | < 0.016 µg/mL | < 0.016 µg/mL | < 0.016 µg/mL | < 0.016 µg/mL | < 0.016 µg/mL | < 0.016 µg/mL | < 0.016 µg/mL | < 0.016 µg/mL | < 0.016 µg/mL | < 0.016 µg/mL | < 0.016 µg/mL |  |
| CO/N=C(\C(=O)N[C@@H]1C(=O)N2C(C(=O)[O-])=C(C[N+]3(C)CCCC3)CS[C@H]12)c1csc(N)n1 [CEFEPIME] | < 0.016 µg/mL | < 0.016 µg/mL | < 0.016 µg/mL | < 0.016 µg/mL | < 0.016 µg/mL | < 0.016 µg/mL | < 0.016 µg/mL | < 0.016 µg/mL | < 0.016 µg/mL | < 0.016 µg/mL | < 0.016 µg/mL | < 0.016 µg/mL | < 0.016 µg/mL |  |
| CO/N=C(\C(=O)N[C@@H]1C(=O)N2C(C(=O)O)=C(COC(C)=O)CS[C@H]12)c1csc(N)n1 [CEFOTAXIME] | < 0.016 µg/mL | < 0.016 µg/mL | 0.03 µg/mL (≈ 0.0659 µM) | 0.03 µg/mL (≈ 0.0659 µM) | < 0.016 µg/mL | 0.03 µg/mL (≈ 0.0659 µM) | < 0.016 µg/mL | < 0.016 µg/mL | 0.03 µg/mL (≈ 0.0659 µM) | < 0.016 µg/mL | < 0.016 µg/mL | < 0.016 µg/mL | < 0.016 µg/mL |  |
| CO/N=C(\C(=O)N[C@@H]1C(=O)N2C(C(=O)O)=C(CSc3nc(=O)c(O)nn3C)CS[C@H]12)c1csc(N)n1 [CEFTRIAXONE] | 0.03 µg/mL (≈ 0.0541 µM) | < 0.016 µg/mL | 0.06 µg/mL (≈ 0.108 µM) | 0.06 µg/mL (≈ 0.108 µM) | < 0.016 µg/mL | 0.06 µg/mL (≈ 0.108 µM) | < 0.016 µg/mL | < 0.016 µg/mL | 0.03 µg/mL (≈ 0.0541 µM) | < 0.016 µg/mL | 0.06 µg/mL (≈ 0.108 µM) | < 0.016 µg/mL | 0.03 µg/mL (≈ 0.0541 µM) |  |
| O=C(O)c1cn(C2CC2)c2cc(N3CCNCC3)c(F)cc2c1=O [CIPROFLOXACIN] | 0.06 µg/mL (≈ 0.181 µM) | 0.06 µg/mL (≈ 0.181 µM) | 0.125 µg/mL (≈ 0.377 µM) | 0.125 µg/mL (≈ 0.377 µM) | 0.125 µg/mL (≈ 0.377 µM) | 0.125 µg/mL (≈ 0.377 µM) | 0.03 µg/mL (≈ 0.0905 µM) | 0.125 µg/mL (≈ 0.377 µM) | 0.125 µg/mL (≈ 0.377 µM) | 0.125 µg/mL (≈ 0.377 µM) | 0.25 µg/mL (≈ 0.754 µM) | 0.125 µg/mL (≈ 0.377 µM) | 0.125 µg/mL (≈ 0.377 µM) |  |
| CC[C@H]1OC(=O)[C@H](C)[C@@H](O[C@H]2C[C@@](C)(OC)[C@@H](O)[C@H](C)O2)[C@H](C)[C@@H](O[C@@H]2O[C@H](C)C[C@H](N(C)C)[C@H]2O)[C@](C)(OC)C[C@@H](C)C(=O)[C@H](C)[C@@H](O)[C@]1(C)O [CLARITHROMYCIN] | < 0.016 µg/mL | < 0.016 µg/mL | < 0.016 µg/mL | < 0.016 µg/mL | < 0.016 µg/mL | < 0.016 µg/mL | < 0.016 µg/mL | < 0.016 µg/mL | < 0.016 µg/mL | < 0.016 µg/mL | < 0.016 µg/mL | < 0.016 µg/mL | < 0.016 µg/mL |  |
| C[C@H]1c2cccc(O)c2C(=O)C2=C(O)[C@]3(O)C(=O)C(C(N)=O)=C(O)[C@@H](N(C)C)[C@@H]3[C@@H](O)[C@@H]21.O [DOXYCYCLINE] | 0.06 µg/mL | 0.06 µg/mL | 1 µg/mL | 0.25 µg/mL | 2 µg/mL | 0.5 µg/mL | < 0.016 µg/mL | 0.25 µg/mL | 0.5 µg/mL | 0.5 µg/mL | 2 µg/mL | 1 µg/mL | 1 µg/mL |  |
| C[C@H]1COc2c(N3CCN(C)CC3)c(F)cc3c(=O)c(C(=O)O)cn1c23.C[C@H]1COc2c(N3CCN(C)CC3)c(F)cc3c(=O)c(C(=O)O)cn1c23.O [LEVOFLOXACIN] | 0.03 µg/mL | < 0.016 µg/mL | 0.06 µg/mL | 0.06 µg/mL | 0.06 µg/mL | 0.06 µg/mL | < 0.016 µg/mL | 0.125 µg/mL | 0.125 µg/mL | 0.125 µg/mL | 0.125 µg/mL | 0.06 µg/mL | 0.06 µg/mL |  |
| COc1c(N2C[C@@H]3CCCN[C@@H]3C2)c(F)cc2c(=O)c(C(=O)O)cn(C3CC3)c12 [MOXIFLOXACIN] | 0.03 µg/mL (≈ 0.0747 µM) | < 0.016 µg/mL | 0.06 µg/mL (≈ 0.149 µM) | 0.06 µg/mL (≈ 0.149 µM) | 0.06 µg/mL (≈ 0.149 µM) | 0.06 µg/mL (≈ 0.149 µM) | 0.03 µg/mL (≈ 0.0747 µM) | 0.125 µg/mL (≈ 0.311 µM) | 0.125 µg/mL (≈ 0.311 µM) | 0.125 µg/mL (≈ 0.311 µM) | 0.125 µg/mL (≈ 0.311 µM) | 0.06 µg/mL (≈ 0.149 µM) | 0.06 µg/mL (≈ 0.149 µM) |  |
| CC1(C)S[C@@H]2[C@H](NC(=O)Cc3ccccc3)C(=O)N2[C@H]1C(=O)O [PENICILLIN G] |  |  |  |  |  |  |  |  |  |  |  |  |  | MIC [1]: 0.25 U/ml; MIC [2]: 0.06 U/ml; MIC [4]: 0.06 U/ml; MIC [5]: <0.016 U/ml; MIC (Leptospira weilii [6]): 0.03 U/ml; MIC [7]: 0.125 U/ml; MIC [8]: <0.016 U/ml; MIC (Leptospira weilii [9]): 0.06 U/ml; MIC [10]: <0.016 U/ml; MIC [11]: 0.06 U/ml; MIC [12]: <0.016 U/ml; MIC [13]: <0.016 U/ml |
| CN(C)[C@@H]1C(O)=C(C(N)=O)C(=O)[C@@]2(O)C(O)=C3C(=O)c4c(O)cccc4[C@@](C)(O)[C@H]3C[C@@H]12 [TETRACYCLINE] | 0.125 µg/mL (≈ 0.281 µM) | 0.125 µg/mL (≈ 0.281 µM) | 1 µg/mL (≈ 2.25 µM) | 1 µg/mL (≈ 2.25 µM) | 4 µg/mL (≈ 9 µM) | 1 µg/mL (≈ 2.25 µM) | < 0.016 µg/mL | 1 µg/mL (≈ 2.25 µM) | 0.5 µg/mL (≈ 1.13 µM) | 0.5 µg/mL (≈ 1.13 µM) | 2 µg/mL (≈ 4.5 µM) | 4 µg/mL (≈ 9 µM) | 1 µg/mL (≈ 2.25 µM) |  |
